Key:
Type in all cases: functional
[1] = tested on: MDA-MB-435; test: Growth inhibition of human MDA-MB-435 cells assessed as cell viability at 0.1 uM incubated for 48 hrs by sulforhodamine B assay; details: MDA-MB-435, 48 h, read-out: Activity
[2] = tested on: MOLT-4; test: Growth inhibition of human MOLT4 cells assessed as cell viability at 0.001 uM incubated for 48 hrs by sulforhodamine B assay relative to control; details: MOLT-4, 48 h, read-out: Activity
[3] = tested on: M14; test: Growth inhibition of human M14 cells incubated for 48 hrs by sulforhodamine B assay; details: M14, 48 h
Procedure, shortened: (§1)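 NCI-60 five-dose SRB assay in RPMI 1640 with 5% FBS, 37 °C, 5% CO2. Compound given at five tenfold dilutions, 0.01–100 µM, for 48 h. Adherent cells fixed with TCA, suspension cells with 16% final TCA. Bound SRB read at 515 nm and growth calculated against time-zero and untreated controls. GI50 taken from dose–response curves as the concentration giving a 50% decrease in net cell growth.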

[4] = tested on: OVCAR-3; test: Growth inhibition of human OVCAR3 cells assessed as cell viability at 100 uM incubated for 48 hrs by sulforhodamine B assay; details: OVCAR-3, 48 h, read-out: Activity
[5] = tested on: UACC-257; test: Growth inhibition of human UACC257 cells assessed as cell viability at 0.001 uM incubated for 48 hrs by sulforhodamine B assay relative to control; details: UACC-257, 48 h, read-out: Activity
[6] = tested on: SNB-75; test: Cell cycle arrest in human SNB75 cells assessed as accumulation in G0/G1 phase at 2 uM incubated for 24 hrs by propidium iodide based flow cytometry (reference value: 55.62 %)
Procedure, shortened: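 SNB-75 cells were exposed to 2 µM for 24 h at 37 °C, 5% CO2, then washed with PBS and fixed in 70% ethanol on ice for 15 min. They were stained 1 h at room temperature with 50 µg/mL propidium iodide, 0.1 mg/mL RNase A and 0.05% Triton X-100. DNA content was read by flow cytometry to give the % of cells in pre-G1, G0/G1, S and G2/M.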

[7] = tested on: HCT-15; test: Growth inhibition of human HCT15 cells assessed as cell viability at 0.001 uM incubated for 48 hrs by sulforhodamine B assay relative to control; details: HCT-15, 48 h, read-out: Activity
[8] = tested on: RXF 393; test: Growth inhibition of human RXF393 cells incubated for 48 hrs by sulforhodamine B assay; details: RXF 393, 48 h
Procedure, shortened: (§2)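 NCI-60 five-dose SRB assay. Cells were exposed for 48 h to tenfold dilutions of 0.01, 0.1, 1, 10 and 100 µM, in RPMI 1640 with 5% FBS. Plates fixed with TCA at the time of drug addition served as the time-zero reference. GI50 is the concentration giving a 50% reduction in net growth. TGI is total growth inhibition. LC50 is a net 50% loss of the initial cells.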

[9] = tested on: UACC-62; test: Growth inhibition of human UACC62 cells assessed as cell viability at 0.1 uM incubated for 48 hrs by sulforhodamine B assay; details: UACC-62, 48 h, read-out: Activity
[10] = tested on: NCI/ADR-RES; test: Growth inhibition of human NCI/ADR-RES cells assessed as cell viability at 100 uM incubated for 48 hrs by sulforhodamine B assay; details: read-out: Activity
[11] = tested on: KM12; test: Growth inhibition of human KM12 cells assessed as cell viability at 1 uM incubated for 48 hrs by sulforhodamine B assay; details: KM12, 48 h, read-out: Activity
[12] = tested on: SN12C; test: Growth inhibition of human SN12C cells assessed as cell viability at 0.1 uM incubated for 48 hrs by sulforhodamine B assay; details: read-out: Activity
[13] = tested on: U-251; test: Growth inhibition of human U251 cells incubated for 48 hrs by sulforhodamine B assay; details: U-251, 48 h; procedure, shortened: as §2
[14] = tested on: NCI-H460; test: Growth inhibition of human NCI-H460 cells incubated for 48 hrs by sulforhodamine B assay; details: NCI-H460, 48 h; procedure, shortened: as §1
[15] = tested on: ACHN; test: Growth inhibition of human ACHN cells incubated for 48 hrs by sulforhodamine B assay
Procedure, shortened: (§3)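 NCI-60 five-dose mode: five tenfold dilutions (0.01, 0.1, 1, 10, 100 µM) are applied for 48 h to cells in RPMI 1640 with 5% FBS at 37 °C. Endpoint is TCA fixation with sulforhodamine B read at 515 nm. % growth comes from the 0 h and control absorbances. GI50 is the concentration giving a 50% reduction in net cell growth.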

[16] = tested on: MDA-MB-468; test: Growth inhibition of human MDA-MB-468 cells incubated for 48 hrs by sulforhodamine B assay; details: MDA-MB-468, 48 h; procedure, shortened: as §1
[17] = tested on: HCT-116; test: Growth inhibition of human HCT116 cells incubated for 48 hrs by sulforhodamine B assay; details: HCT-116, 48 h; procedure, shortened: as §3
[18] = tested on: T47D; test: Growth inhibition of human T47D cells incubated for 48 hrs by sulforhodamine B assay; procedure, shortened: as §2
[19] = tested on: SF-295; test: Growth inhibition of human SF295 cells assessed as cell viability at 0.001 uM incubated for 48 hrs by sulforhodamine B assay relative to control; details: SF-295, 48 h, read-out: Activity
[20] = tested on: LOX IMVI; test: Growth inhibition of human LOXIMVI cells assessed as cell viability at 1 uM incubated for 48 hrs by sulforhodamine B assay; details: read-out: Activity
[21] = read-out: LC50 (the source's name)
[22] = read-out: pLC50 (the source's name) (converted)

With `CC1=C(C(=O)OCc2ccccc2)C(c2ccc3c(c2)OCO3)n2c(nc3ccccc32)N1` (racemic) the viability at 0.1 µM [1] was 46%, the viability at 0.001 µM [2] was 96% and the GI50 ([3]; read-out: GI50) was 0.46 µM. For the same compound, the LC50 (50% net cell kill) ([3]; read-out: LC50) was greater than 100 µM, the TGI ([3]; read-out: TGI) was greater than 100 µM and the GI50 ([3]; read-out: pGI50 (converted)) was 0.468 µM. For the same compound, the LC50 (50% net cell kill) ([3]; read-out: pLC50 (converted)) was greater than 100 µM, the TGI ([3]; read-out: pTGI) was greater than 100 µM and the viability at 100 µM [4] was -10%. For the same compound, the viability at 0.001 µM [5] was 88%, the Activity [6] was 34.52% and the viability at 0.001 µM [7] was 92%. It also gave a GI50 ([8]; read-out: GI50) of 0.31 µM, a CC50 [8, 21] greater than 100 µM and a TGI ([8]; read-out: TGI) greater than 100 µM. For the same compound, the GI50 ([8]; read-out: pGI50 (converted)) was 0.302 µM, the CC50 [8, 22] was greater than 100 µM and the TGI ([8]; read-out: pTGI) was greater than 100 µM. The viability at 0.1 µM [9] was 80%, the viability at 100 µM [10] was 14% and the viability at 1 µM [11] was 19%. It also gave a viability at 0.1 µM [12] of 95%, a GI50 ([13]; read-out: GI50) of 0.46 µM and an LC50 ([13]; read-out: LC50) greater than 100 µM. It also gave a TGI ([13]; read-out: TGI) greater than 100 µM, a GI50 ([13]; read-out: pGI50 (converted)) of 0.427 µM and an LC50 ([13]; read-out: pLC50 (converted)) greater than 100 µM. For the same compound, the TGI ([13]; read-out: pTGI) was greater than 100 µM, the GI50 ([14]; read-out: GI50) was 0.36 µM and the CC50 [14, 21] was greater than 100 µM. The TGI ([14]; read-out: TGI) was greater than 100 µM, the GI50 ([14]; read-out: pGI50 (converted)) was 0.363 µM and the CC50 [14, 22] was greater than 100 µM. The TGI ([14]; read-out: pTGI) was greater than 100 µM, the GI50 ([15]; read-out: GI50) was 0.69 µM and the CC50 [15, 21] was greater than 100 µM. It also gave a TGI ([15]; read-out: TGI) greater than 100 µM, a GI50 ([15]; read-out: pGI50 (converted)) of 0.692 µM and a CC50 [15, 22] greater than 100 µM. It also gave a TGI ([15]; read-out: pTGI) greater than 100 µM, a GI50 ([16]; read-out: GI50) of 0.27 µM and a CC50 [16, 21] greater than 100 µM. For the same compound, the TGI ([16]; read-out: TGI) was greater than 100 µM, the GI50 ([16]; read-out: pGI50 (converted)) was 0.269 µM and the CC50 [16, 22] was greater than 100 µM. For the same compound, the TGI ([16]; read-out: pTGI) was greater than 100 µM, the GI50 ([17]; read-out: GI50) was 0.47 µM and the LC50 ([17]; read-out: LC50) was greater than 100 µM. The TGI ([17]; read-out: TGI) was greater than 100 µM, the GI50 ([17]; read-out: pGI50 (converted)) was 0.479 µM and the LC50 ([17]; read-out: pLC50 (converted)) was greater than 100 µM. For the same compound, the TGI ([17]; read-out: pTGI) was greater than 100 µM, the GI50 ([18]; read-out: GI50) was 0.48 µM and the CC50 [18, 21] was greater than 100 µM. For the same compound, the TGI ([18]; read-out: TGI) was greater than 100 µM, the GI50 ([18]; read-out: pGI50 (converted)) was 0.479 µM and the CC50 [18, 22] was greater than 100 µM. The TGI ([18]; read-out: pTGI) was greater than 100 µM, the viability at 0.001 µM [19] was 87% and the viability at 1 µM [20] was 35%.
